S1P2 antag = antagonists of human S1P2 receptor | cell-based S1P2 antagonist assay, inhibition at 5 uM | O95136 | 97,000 compounds, 0.21% hits | inhibition, % at 5 µM | AID 736; in the data active = inhibition above about 45%;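 also: CRE beta-lactamase reporter cells expressing human S1P2 stimulated with S1P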
Target sequence (O95136 whole entry, looked up): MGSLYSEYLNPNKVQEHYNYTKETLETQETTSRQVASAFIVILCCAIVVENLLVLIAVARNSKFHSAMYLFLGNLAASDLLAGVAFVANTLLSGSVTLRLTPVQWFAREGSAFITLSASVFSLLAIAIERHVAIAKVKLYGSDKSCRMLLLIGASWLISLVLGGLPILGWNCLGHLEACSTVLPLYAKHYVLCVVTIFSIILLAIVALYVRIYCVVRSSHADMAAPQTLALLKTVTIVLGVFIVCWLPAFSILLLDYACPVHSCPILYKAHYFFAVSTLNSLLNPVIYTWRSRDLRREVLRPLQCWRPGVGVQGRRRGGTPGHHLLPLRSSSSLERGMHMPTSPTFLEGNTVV
GALR2 antag = blocks the human galanin receptor 2; inhibition, % at 4 µM; GALR2-expressing cells, antagonist mode; 140,000 compounds, 0.39% hits; AID 828; O43603; in the data active = inhibition above about 27%;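 also: cells stimulated with galanin 1-16 at roughly its EC80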
S1P2 agonist = agonists of human S1P2 receptor | activation, % at 4.5 µM | 97,000 compounds, 0.46% hits | AID 729 | O95136 | S1P2-expressing cell line, agonist reporter read-out; in the data active = activation above about 16%
EphB4 antag = blocks human EphB4 binding to ephrin-B2. AID 720. EphB4 LBD / TNYL-RAW-Alexa532 peptide, fluorescence polarization. 97,000 compounds, 0.15% hits. P54760. inhibition, % at 7 µM;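 active = inhibition above the screen-wide mean inhibition plus 3 SD, cut at about 15% in these data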
GALR2 agonist = GALR2 (human) receptor agonism. O43603. GALR2-expressing cells, agonist activation read-out. activation, % (test concentration not listed). 140,000 compounds, 0.48% hits; in the data active = activation above about 5%, passing the limit was not always enough
Rev-RRE block = inhibitors of HIV-1 Rev-RRE RNA interaction; 97,000 compounds, 0.79% hits; Rev peptide-RRE RNA binding, FRET; inhibition, % at 8 µM; P05866;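 active = inhibition above the screen-wide mean plus 3 SD, cut at about 35% in these data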
Target sequence (P05866 whole entry, looked up): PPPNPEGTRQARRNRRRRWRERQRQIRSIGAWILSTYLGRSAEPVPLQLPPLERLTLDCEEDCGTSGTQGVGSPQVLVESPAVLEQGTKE
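Test system: labelled RRE RNA duplex and labelled Rev peptide. Times: 5 min compound–RNA preincubation, then 15 min with peptide, 25 °C. Doses: single-dose 8 µM. Measured by: FRET, excitation 480 nm, emission 540 nm donor and 671 nm acceptor. Measure: % inhibition of FRET ratio versus controls.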
Each line names hits and unclear results; the compound was inactive in the other large screens; [ ] = dose if it differs, or a comment. An excerpt weighted towards active compounds, which were near 1.8% of everything screened.

Cc1nn(C)c(C(=O)NNC(=S)NCC(C)C)c1Cl	none (no result: S1P2 antag, S1P2 agonist, EphB4 antag, Rev-RRE block)
COc1cc(Cn2c(N)c(C#N)c3nc4ccccc4nc32)cc(OC)c1	GALR2 agonist 13
CCOC(=O)COc1ccc2ccccc2c1/C=C/[N+](=O)[O-]	none (no result: S1P2 antag, S1P2 agonist, EphB4 antag, Rev-RRE block)
CCN1CC2=C(OC(N)=C(C#N)C2c2cccs2)/C(=C/c2cccs2)C1 (centres undefined)	Rev-RRE block 42
CN(C)S(=O)(=O)c1ccc(C(=O)NCc2nnc(SCC(=O)Nc3ccc(F)cc3)n2-c2ccc(F)cc2)cc1	none (no result: S1P2 antag, S1P2 agonist, EphB4 antag, Rev-RRE block)
O=c1ccn(-c2cccc(C(F)(F)F)c2)nc1-c1ccn(-c2ccccc2)n1	S1P2 agonist 25
Cc1ccc2[nH]c3c(N4CCN(Cc5ccc6c(c5)OCO6)CC4)ncnc3c2c1	S1P2 antag 69
CCN(CC)S(=O)(=O)c1ccc(N2CCOCC2)c(NS(=O)(=O)c2ccc(C)c(C)c2)c1	none (no result: S1P2 antag, S1P2 agonist, EphB4 antag, Rev-RRE block)
Cc1ccc2c(c1)[nH]c1c(N3CCN(Cc4ccccc4)CC3)ncnc12	S1P2 antag 70
Cc1ccc2[nH]c3c(N4CCN(Cc5ccccc5)CC4)ncnc3c2c1	S1P2 antag 59
COc1cc(C2C(C#N)=C(N)OC3=C2C(=O)CCC3)c([N+](=O)[O-])cc1OC (centres undefined)	Rev-RRE block 48
CC1=NN(C(=O)Cc2ccc([N+](=O)[O-])cc2)C(O)(c2ccccc2)C1 (centres undefined)	none
COCCCn1c(N)c(-c2nc3ccccc3n2C)c2nc3ccccc3nc21	Rev-RRE block 58
Cc1ccc(NC(=O)CCn2ccc([N+](=O)[O-])n2)nc1	none (no result: S1P2 antag, S1P2 agonist, EphB4 antag, Rev-RRE block)
O=C1c2cccc3c(N4CCCCC4)ccc(c23)C(=O)N1CCO	Rev-RRE block 118[fluorescence artefact?]
C1CCC(C23CC4CC(CC(C4)C2)C3)NC1 (centres undefined)	none
O=C(NS(=O)(=O)Oc1ccc(Cl)cc1)OC[C@@H]1CCCN2CCCC[C@H]12	none (no result: S1P2 antag, S1P2 agonist, EphB4 antag, Rev-RRE block)
CCN(CC)c1ncnc2c1[nH]c1ccccc12	none
CCNS(=O)(=O)c1ccc(CCC(=O)NCCC2=CCCCC2)cc1	none (no result: S1P2 antag, S1P2 agonist, EphB4 antag, Rev-RRE block)
N#Cc1ccc(-c2cccnc2)nc1SCC(=O)Nc1sc2c(c1C#N)CCC2	GALR2 agonist 6.9 (no result: S1P2 antag, S1P2 agonist, EphB4 antag, Rev-RRE block)
Cn1c(-c2c(N)n(C3CCCC3)c3nc4ccccc4nc23)nc2ccccc21	S1P2 antag 93, Rev-RRE block 58
CCN(Cc1cc(=O)n2ccsc2n1)c1cccc2ccccc12	none (no result: S1P2 antag, S1P2 agonist, EphB4 antag, Rev-RRE block)
c1ccc2c(c1)[nH]c1c(N3CCC4(CC3)OCCO4)ncnc12	none
O=C(NCc1cn(-c2ccccc2)nc1-c1ccc(F)cc1)c1cccc([N+](=O)[O-])c1	none (no result: S1P2 antag, S1P2 agonist, EphB4 antag, Rev-RRE block)
COc1cccc(COc2ccccc2C2Nc3ccc(Br)cc3C(=O)N2NC(=O)c2ccncc2)c1 (centres undefined)	none
O=C(Nc1ccccc1)N(Cc1ccc2c(c1)OCO2)Cc1nc2ccccc2c(=O)[nH]1	S1P2 agonist 21
COc1ccc(-n2c(NC(=O)c3ccc(Br)o3)c(C#N)c3nc4ccccc4nc32)cc1	GALR2 agonist 5.4
CN(C)c1ccc(/C=C/c2ccncc2)cc1	Rev-RRE block 72
Cc1n[nH]c(C)c1N1C(=O)c2cccc3c(N4CCCCCC4)ccc(c23)C1=O	Rev-RRE block 134[fluorescence artefact?]
N#CC1=C(SCC(=O)c2cc3ccccc3oc2=O)NC(=O)C(C#N)C12CCCC2 (centres undefined)	Rev-RRE block 113[fluorescence artefact?]
CC(N)c1ccc(Cl)cc1Cl (centres undefined)	none (no result: S1P2 antag, S1P2 agonist, EphB4 antag, Rev-RRE block)
O=C(NC1=NCCS1)C1CC2CCC1C2 (centres undefined)	S1P2 agonist 18
CN1CCN(Cc2nc3ccccc3c(=O)n2Cc2nc(-c3ccc4ccccc4c3)cs2)CC1	GALR2 agonist 7.7 (no result: S1P2 antag, S1P2 agonist, EphB4 antag, Rev-RRE block)
COc1ccc(C(=O)C(CN2CCOCC2)c2ccccc2)cc1F (centres undefined)	GALR2 antag 33
CCN1C(=O)C2(C(C#N)=C(N)Oc3cc(C)oc(=O)c32)c2ccccc21 (centres undefined)	none
COc1cccc2[nH]c3c(N4CCN(Cc5ccc6c(c5)OCO6)CC4)ncnc3c12	none
O=C(/C=C/c1c[nH]c2ccccc12)c1cccc2ccccc12	none (no result: S1P2 antag, S1P2 agonist, EphB4 antag, Rev-RRE block)
COCCn1c(N)c(C#N)c2nc3ccccc3nc21	none
CCc1ccc2nc3sc(C(=O)N4CCc5ccccc54)c(N)c3cc2c1	none (no result: S1P2 antag, S1P2 agonist, EphB4 antag, Rev-RRE block)
Cc1ccc(C)c2nc3sc(C(=O)N4CCCc5ccccc54)c(N)c3cc12	Rev-RRE block 62

Assay outcomes deposited in PubChem BioAssay by The Scripps Research Institute Molecular Screening Center.
